PLCb3 inh = blocks human PLC-beta3 enzyme activity; Purified PLC-beta3, fluorogenic substrate, fluorescence; hit rate 0.18% among 370,000; inhibition, % at 12.2 µM; AID 720704; in the data active = inhibition above about 11%
proCasp3 act = procaspase-3 (human) activation | recombinant procaspase-3 D3A, Ac-DEVD-pNA absorbance 405 nm | activation, % at 8.5 µM | hit rate 0.11% among 330,000 | AID 463141;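 active = activation above the mean of all tested compounds plus 3 SD, cut at about 21% in these data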
Target sequence (P42574 whole entry D9A/D28A/D175A): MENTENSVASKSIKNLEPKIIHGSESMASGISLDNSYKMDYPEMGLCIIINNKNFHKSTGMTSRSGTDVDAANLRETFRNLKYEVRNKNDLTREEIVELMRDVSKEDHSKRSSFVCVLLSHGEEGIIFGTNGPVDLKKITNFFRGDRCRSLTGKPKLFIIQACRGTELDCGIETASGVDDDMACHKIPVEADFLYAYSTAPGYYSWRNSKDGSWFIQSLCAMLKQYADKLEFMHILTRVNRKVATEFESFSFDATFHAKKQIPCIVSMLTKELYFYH
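Test system: Procaspase-3 D3A mutant; medium: Zinc-free HEPES/NaCl buffer with 0.01% Triton X-100 at pH 7.4; reagent: DEVD-pNA substrate; doses: one concentration, 8.5 µM nominal, 0.8% DMSO; times: 1 h preincubation plus 2 h reaction at 25 °C; signal: Epi-absorbance at 405 nm of released p-nitroaniline, 0 and 120 min; replicates: singlicate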
Arr AP2 block = inhibitors of human beta-arrestin and AP2 interaction | hit rate 0.31% among 340,000 | inhibition, % at 10 µM | FITC-arrestin peptide / GST-AP2 beads, flow cytometry; AP2 beta2 appendage carries R879A mutation | AID 504490;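 active = inhibition above a set limit, near 3 SD of compounds lacking own fluorescence, cut at about 54% in these data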
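Measured by: flow cytometry, FL1 (488/535 nm); Material: AP2 appendage R879A on GSH beads; Evaluation: percent response; Timing: pre-incubation 12 min, peptide binding 1 h, room temperature; Also added: 50 nM FITC-arrestin peptide; Medium: PBS with 0.05% Tween 20 and 0.1% BSA.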
PLCg1 inh = blocks human PLC-gamma1 enzyme activity; P19174; purified PLC-gamma1, fluorogenic substrate, fluorescence; inhibition, % at 12.2 µM; hit rate 0.84% among 370,000; in the data active = inhibition above about 9.5%
sPLA2-III inh = Inhibits HGIII-sPLA2 liposome hydrolysis, primary screen; QFRET BODIPY PC-A2 liposome hydrolysis, fluorescence; inhibition, % at 12.2 µM; hit rate 0.56% among 370,000; AID 743126;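 active = inhibition above mean plus 3 SD of compounds lying within the high and low control bounds, cut at about 19% in these data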
procasp7 counter = counter-screen for procaspase-3 activators: activators of human procaspase-7; recombinant procaspase-7, Ac-DEVD-pNA absorbance 405 nm; D23A/D198A/D206A triple mutant, cannot self-cleave; scale: DMSO 0, 5 µM enzyme 100; activation, % at 8.5 µM; hit rate 0.093% among 330,000;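 active = percent activation above the screen-wide mean plus 3 SD, cut at about 25% in these data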
Target sequence (P55210 whole entry D23A/D198A/D206A): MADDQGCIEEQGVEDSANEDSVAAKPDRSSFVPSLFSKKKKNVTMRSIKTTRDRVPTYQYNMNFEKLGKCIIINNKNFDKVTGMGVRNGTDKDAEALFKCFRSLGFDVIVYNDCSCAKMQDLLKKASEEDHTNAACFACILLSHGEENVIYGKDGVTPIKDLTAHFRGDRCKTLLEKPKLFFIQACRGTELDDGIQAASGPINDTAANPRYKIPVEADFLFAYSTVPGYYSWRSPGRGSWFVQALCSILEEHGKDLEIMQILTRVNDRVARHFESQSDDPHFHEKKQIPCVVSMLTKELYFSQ
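Assay system – Uncleavable procaspase-7 mutant enzyme · Quantity – 2 µM procaspase-7 mutant as dispensed · Times – 1 h preincubation, 2 h reaction · Dosing – single nominal 8.5 µM compound dose, 0.8% DMSO final · Buffer or medium – Zinc-free 50 mM HEPES buffer, pH 7.4, with NaCl and Triton X-100 · Detection – Epi-absorbance of released pNA at 405 nm, two timepoints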
A number is an active result; - = inactive; . = no result shown; ! = not confirmed by another sample. Most compounds without a hit are left out; they make up all but 1.9% or so of the library.

SMILES	PLCb3 inh	proCasp3 act	Arr AP2 block	PLCg1 inh	sPLA2-III inh	procasp7 counter
CCCN(CC(=O)Nc1cccc(Br)c1)CC(=O)Nc1ccc(F)c(F)c1F	11	-	-	-	-	-
Cc1ccc(S(=O)(=O)NC2=C(N3CCN(Cc4ccccc4)CC3)C(=O)c3ccccc3C2=O)cc1	-	-	-	-	-	-
Cc1ccc(S(=O)(=O)CCc2nnc(NC(=O)C3CCCCC3)s2)cc1	-	-	-	-	-	-
CC1(C)CC(Cc2ccc(C(=O)c3ccccc3)cc2)N(C(=O)OC(C)(C)C)N1 (stereo not drawn)	-	.	.	11	-	.
CCCc1c(-c2ccc(F)cc2F)ncn1Cc1cccc(-c2ccccc2)c1	-	.	.	-	-	.
C=CCNC(=O)NC[C@@]1(C(=O)OC)CC(=O)N(C)[C@@H]1c1ccccc1	-	.	.	-	-	.
CC(=O)c1cc2c(ccc3ccccc32)oc1=O	-	.	-	-	-	.
CC1(C)Oc2cc(N)c([N+](=O)[O-])cc2O1	-	-	-	32	-	-
NNc1ccc([N+](=O)[O-])c2[nH][nH]c(=O)c12	-	.	.	23	-	.
Cc1ccc(-c2c(C(=O)N/N=C/c3cccs3)nnn2-c2nonc2N)cc1	.	-	-	.	.	-
CCOC(=O)[C@]12CCCCC/C=C\1N(CCc1ccc(Cl)cc1)C(=O)[C@H]2CC(=O)NCCCN1CCCC1=O	-	.	.	-	-	.
CC(C)(NO)/C(=N/O)c1cccs1	12	-	-	-	-	-
C[C@@H]1COc2cc(N3CCN(Cc4ccccc4F)CC3)ccc2S(=O)(=O)N1	-	.	.	9.8	-	.
O=C(Nc1nc2ccccc2[nH]1)c1ccc(Br)o1	-	-	-	-	35	-
CCC1(c2ccccc2)CN(C)C1=O (stereo not drawn)	-	.	.	-	-	.
CN(C)S(=O)(=O)c1cccc(NC(=O)CN2C(=O)NC(Cc3ccccc3)C2=O)c1 (stereo not drawn)	-	-	-	-	-	-
CCc1cc2c(SCC(=O)c3ccc(Cl)s3)ncnc2s1	-	-	-	10	-	-
COC(=O)C1(C)NC(c2ccc(O)cc2)C2C(=O)N(c3ccc(F)cc3)C(=O)C21 (stereo not drawn)	-	-	-	15.2	-	-
COC(=O)[C@]12C[C@H](CC(=O)NCC34CC5CC(CC(C5)C3)C4)C(=O)N(Cc3ccco3)C1=C[C@H](C(C)C)O[C@@H]2C1CC1	-	.	.	-	-	.
CN1/C(=C/C=C/c2n(C)c3cc([N+](=O)[O-])c([N+](=O)[O-])cc3[n+]2C)C(C)(C)c2ccccc21	13	.	.	9.7	48	.
COc1cccc(C2c3c(oc4ccccc4c3=O)C(=O)N2c2ccccn2)c1 (stereo not drawn)	-	-	-	-	20	-
CCOC(=O)C1=C(Cc2ccc(OC)cc2)C(=O)c2ccccc2C1=O	.	.	54.9	.	.	.
NC(=O)c1ccc(N=C2C(=O)Nc3ccc([N+](=O)[O-])cc32)cc1	-	-	-	10.7	-	-
COC(=O)c1cccc(NC(=O)c2ccc[n+]([O-])c2)c1	-	-	-	11	-	-
Nc1ncccc1OCc1ccc(Cl)c(Cl)c1	-	-	-	-	-	-
SMILES	PLCb3 inh	proCasp3 act	Arr AP2 block	PLCg1 inh	sPLA2-III inh	procasp7 counter
Cc1ccc(OCc2nnc(SCC(=O)Nc3cccc4ccccc34)n2Cc2ccco2)cc1	-	.	.	-	-	.
O=C(O)c1ccccc1C(=O)Nc1cc(C(F)(F)F)ccc1N1CCCC1	-	-	-	10.4	-	-
Cc1ccc(C(=O)N/N=C/c2c(O)ccc3ccccc23)cn1	-	-	-	-	30.1	-
COc1ccc(NCC(=O)N/N=C/c2c(C)nn(Cc3ccccc3)c2Cl)cc1	-	-	-	-	-	-
CCOCC(=O)NC(=O)N1C[C@H]2CON(C)[C@H]2C[C@H]1c1ccc(OC)cc1	-	.	.	-	-	.
CCC(C)[C@H](NC(=O)N1CCn2c1nc1ccccc12)C(=O)NCCc1ccccc1 (stereo partly drawn)	-	-	-	9.9	-	-
Cc1ccc(NC2=C(Cl)C(=O)c3ccccc3C2=O)cc1	-	-	-	-	-	-
COc1cccc(C(=O)NCCN2C(=O)C3C4C=CC(C4)C3C2=O)c1 (stereo not drawn)	-	.	.	-	-	.
COC(=O)C1=C(C)N(Cc2ccc(C(F)(F)F)cc2)C(=NCc2ccccc2)NC1c1ccc(Cl)cc1 (stereo not drawn)	-	.	.	-	-	.
O=C(CN1C(=O)S/C(=C\c2ccc(Cl)cc2)C1=O)NNC(=O)c1ccccc1O	-	-	-	-	44	-
O=C(CSc1nnc(CCc2ccccc2)n1-c1ccc(Cl)cc1)NCc1ccccc1	-	-	-	-	-	-
CN1CCN(c2ccc(-c3csc(N4CCC(C(N)=O)CC4)n3)cc2)CC1	-	.	.	-	-	.
CC(=O)[C@@]1(O)CC[C@H]2[C@@H]3CCC4=CC(=O)CC[C@]4(C)[C@H]3[C@@H](O)C[C@@]21C	-	-	-	10.7	-	-
Cc1ccc2c(CN3CCC(C)CC3)cc(=O)oc2c1C	-	.	-	-	-	.
Brc1ccc(C2Nc3cccc4cccc(c34)N2)o1	.	-	54	.	.	-
COc1nc(Nc2nc3ccccc3c(=O)[nH]2)nc2ccc(C)cc12	-	-	-	13.6	-	-
COc1cccc(NC(=O)C2CCCN2C(=O)NCc2ccccc2)c1 (stereo not drawn)	-	.	.	-	-	.
COc1ccc2c(c1)C(=O)N1[C@H]3c4cc(Cl)ccc4OC[C@@H]3[C@H](c3ccccc3)[C@]1(C)C(=O)N2	-	-	-	-	-	-
CCOC(=O)C(C(C)=O)c1nc(C)nc2c1nnn2Cc1ccccc1Cl (stereo not drawn)	-	.	-	13	-	.
CC(=O)NC(c1cccc(F)c1)c1nc(-c2cccs2)cs1 (stereo not drawn)	-	.	.	-	-	.
CC1(c2cccc(Br)c2)NC(=O)N(CC(=O)Nc2cccnc2Cl)C1=O (stereo not drawn)	-	-	-	10	-	-
Nc1ccc(Oc2ccc(N)c([N+](=O)[O-])c2)cc1[N+](=O)[O-]	-	.	.	-	-	.
Cc1cc(C)cc(OCC(=O)NCC2CCCO2)c1 (stereo not drawn)	-	-	-	-	-	-
Clc1cccc(C2Nc3cccc4cccc(c34)N2)c1	-	-	55	-	-	-
CNC[C@H](CC1CCCCC1)NC[C@H](Cc1ccccc1)NCCC12CC3CC(CC(C3)C1)C2	-	-	-	10.0	-	-
CCN1c2ccccc2N(C)C1(C)c1ccccc1 (stereo not drawn)	.	-	75	.	.	-
COCCCN1C(=O)[C@H](CC(=O)NCc2cccs2)[C@]2(C(=O)OC)CCCCC=C12	-	.	.	-	-	.
CC(C)NCC(O)Cn1c2c(c3ccccc31)CCc1c-2cnn1-c1ccccc1 (stereo not drawn)	-	-	-	-	21.3	-
O=C1CSc2ccc(C(=O)N3CCCC(C(=O)N4CCOCC4)C3)cc2N1 (stereo not drawn)	-	.	.	-	-	.
CCCCCN1CCCCC(NC(=O)c2ccccc2C)C1=O (stereo not drawn)	-	.	.	-	-	.
